Reference: ChEMBL document CHEMBL1155459, “On-bead screening of a combinatorial fumaric acid derived peptide library yields antiplasmodial cysteine protease inhibitors with unusual peptide sequences” (J Med Chem, 2009)
Peptide text beside a SMILES is read from it.

Assays:
[1] = Inhibition of Plasmodium falciparum falcipain-2 after 12 hrs by fluorescence spectroscopy-based on-bead assay; parameters: concentration or dose not given beside the values; details: concentration not given here
Outline: (§1)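 Library members on resin (PEGA, theoretical loading 0.40 mmol/g; added as DMSO suspension, 0.64 mM final inhibitor) preincubated with enzyme 12 h, then Cbz-Phe-Arg-AMC 40 μM added; AMC release followed by fluorescence (ex 380/em 460 nm). Kinetics compared with inhibitor-free amino-PEGA resin.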

[2] = target: Rhodesain (Trypanosoma brucei rhodesiense) (UniProt Q95PM0); assay: Inhibition of Trypanosoma brucei rhodesiense rhodesain after 12 hrs by fluorescence spectroscopy-based on-bead assay; parameters: concentration or dose not given beside the values; details: concentration not given here; outline: as §1
Chain of Rhodesain (Trypanosoma brucei rhodesiense) (Q95PM0 1-450): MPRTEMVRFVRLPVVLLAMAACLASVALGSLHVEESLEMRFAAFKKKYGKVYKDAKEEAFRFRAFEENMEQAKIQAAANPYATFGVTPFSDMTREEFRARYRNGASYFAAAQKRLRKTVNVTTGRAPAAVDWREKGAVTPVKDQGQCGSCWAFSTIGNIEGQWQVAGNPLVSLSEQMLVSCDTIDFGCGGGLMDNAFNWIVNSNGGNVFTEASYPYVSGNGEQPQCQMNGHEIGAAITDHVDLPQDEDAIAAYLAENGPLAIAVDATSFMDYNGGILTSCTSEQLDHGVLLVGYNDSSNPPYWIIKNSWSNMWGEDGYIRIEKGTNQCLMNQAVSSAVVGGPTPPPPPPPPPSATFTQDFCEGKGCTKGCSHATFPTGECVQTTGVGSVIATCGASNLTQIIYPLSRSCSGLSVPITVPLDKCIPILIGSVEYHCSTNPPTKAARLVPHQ

Structure (SMILES)	inhibition [1]	inhibition [2]
CC(C)C[C@H](NC(=O)[C@H](Cc1ccccc1)NC(=O)[C@H](CCC(N)=O)NC(=O)/C=C/C(=O)N[C@@H](C)C(=O)NCC(=O)N[C@@H](Cc1ccccc1)C(=O)O)C(=O)N[C@H](C(N)=O)C(C)C (HELM PEPTIDE1{[C[C@H](NC(=O)/C=C/C(=O)[*:2])C(=O)NCC(=O)N[C@@H](Cc1ccccc1)C(=O)O].Q.F.L.V.[am]}$$$$V2.0)	49%	60%
CC(C)[C@H](NC(=O)[C@@H](NC(=O)[C@H](Cc1ccccc1)NC(=O)[C@H](CCC(N)=O)NC(=O)/C=C/C(=O)N[C@@H](C)C(=O)NCC(=O)N[C@@H](Cc1ccccc1)C(=O)O)C(C)C)C(N)=O (HELM PEPTIDE1{[C[C@H](NC(=O)/C=C/C(=O)[*:2])C(=O)NCC(=O)N[C@@H](Cc1ccccc1)C(=O)O].Q.F.V.V.[am]}$$$$V2.0)	58%	45%
CC[C@H](C)[C@H](NC(=O)[C@H](CCC(N)=O)NC(=O)/C=C/C(=O)N[C@@H](C)C(=O)NCC(=O)N[C@@H](Cc1ccccc1)C(=O)O)C(=O)N[C@@H](C)C(=O)N[C@H](C(N)=O)C(C)C (HELM PEPTIDE1{[C[C@H](NC(=O)/C=C/C(=O)[*:2])C(=O)NCC(=O)N[C@@H](Cc1ccccc1)C(=O)O].Q.I.A.V.[am]}$$$$V2.0)	43%	29%
CC[C@H](C)[C@H](NC(=O)[C@H](CCC(N)=O)NC(=O)/C=C/C(=O)N[C@@H](C)C(=O)NCC(=O)N[C@@H](Cc1ccccc1)C(=O)O)C(=O)N[C@@H](CC(C)C)C(=O)N[C@H](C(N)=O)C(C)C (HELM PEPTIDE1{[C[C@H](NC(=O)/C=C/C(=O)[*:2])C(=O)NCC(=O)N[C@@H](Cc1ccccc1)C(=O)O].Q.I.L.V.[am]}$$$$V2.0)	46%	47%
CC[C@H](C)[C@H](NC(=O)[C@H](CCC(N)=O)NC(=O)/C=C/C(=O)N[C@@H](C)C(=O)NCC(=O)N[C@@H](Cc1ccccc1)C(=O)O)C(=O)N[C@H](C(=O)N[C@H](C(N)=O)C(C)C)C(C)C (HELM PEPTIDE1{[C[C@H](NC(=O)/C=C/C(=O)[*:2])C(=O)NCC(=O)N[C@@H](Cc1ccccc1)C(=O)O].Q.I.V.V.[am]}$$$$V2.0)	54%	38%
CC(C)C[C@H](NC(=O)[C@H](CCC(N)=O)NC(=O)/C=C/C(=O)N[C@@H](C)C(=O)NCC(=O)N[C@@H](Cc1ccccc1)C(=O)O)C(=O)N[C@@H](C)C(=O)N[C@H](C(N)=O)C(C)C (HELM PEPTIDE1{[C[C@H](NC(=O)/C=C/C(=O)[*:2])C(=O)NCC(=O)N[C@@H](Cc1ccccc1)C(=O)O].Q.L.A.V.[am]}$$$$V2.0)	54%	7%
CC(C)C[C@H](NC(=O)[C@H](CCC(N)=O)NC(=O)/C=C/C(=O)N[C@@H](C)C(=O)NCC(=O)N[C@@H](Cc1ccccc1)C(=O)O)C(=O)N[C@@H](CC(C)C)C(=O)N[C@H](C(N)=O)C(C)C (HELM PEPTIDE1{[C[C@H](NC(=O)/C=C/C(=O)[*:2])C(=O)NCC(=O)N[C@@H](Cc1ccccc1)C(=O)O].Q.L.L.V.[am]}$$$$V2.0)	55%	56%
CC(C)[C@H](NC(=O)[C@H](C)NC(=O)[C@@H](NC(=O)[C@H](CCC(N)=O)NC(=O)/C=C/C(=O)N[C@@H](C)C(=O)NCC(=O)N[C@@H](Cc1ccccc1)C(=O)O)C1CCCCC1)C(N)=O (HELM PEPTIDE1{[C[C@H](NC(=O)/C=C/C(=O)[*:2])C(=O)NCC(=O)N[C@@H](Cc1ccccc1)C(=O)O].Q.[O=C([C@@H](N[*:1])C1CCCCC1)[*:2]].A.V.[am]}$$$$V2.0)	55%	39%
CC(C)C[C@H](NC(=O)[C@@H](NC(=O)[C@H](CCC(N)=O)NC(=O)/C=C/C(=O)N[C@@H](C)C(=O)NCC(=O)N[C@@H](Cc1ccccc1)C(=O)O)C1CCCCC1)C(=O)N[C@H](C(N)=O)C(C)C (HELM PEPTIDE1{[C[C@H](NC(=O)/C=C/C(=O)[*:2])C(=O)NCC(=O)N[C@@H](Cc1ccccc1)C(=O)O].Q.[O=C([C@@H](N[*:1])C1CCCCC1)[*:2]].L.V.[am]}$$$$V2.0)	47%	52%
CC(C)[C@H](NC(=O)[C@@H](NC(=O)[C@@H](NC(=O)[C@H](CCC(N)=O)NC(=O)/C=C/C(=O)N[C@@H](C)C(=O)NCC(=O)N[C@@H](Cc1ccccc1)C(=O)O)C1CCCCC1)C(C)C)C(N)=O (HELM PEPTIDE1{[C[C@H](NC(=O)/C=C/C(=O)[*:2])C(=O)NCC(=O)N[C@@H](Cc1ccccc1)C(=O)O].Q.[O=C([C@@H](N[*:1])C1CCCCC1)[*:2]].V.V.[am]}$$$$V2.0)	47%	43%
CC(C)[C@H](NC(=O)[C@H](C)NC(=O)[C@@H](NC(=O)[C@H](CCC(N)=O)NC(=O)/C=C/C(=O)N[C@@H](C)C(=O)NCC(=O)N[C@@H](Cc1ccccc1)C(=O)O)c1ccccc1)C(N)=O (HELM PEPTIDE1{[C[C@H](NC(=O)/C=C/C(=O)[*:2])C(=O)NCC(=O)N[C@@H](Cc1ccccc1)C(=O)O].Q.[Phg].A.V.[am]}$$$$V2.0)	55%	12%
CC(C)C[C@H](NC(=O)[C@@H](NC(=O)[C@H](CCC(N)=O)NC(=O)/C=C/C(=O)N[C@@H](C)C(=O)NCC(=O)N[C@@H](Cc1ccccc1)C(=O)O)c1ccccc1)C(=O)N[C@H](C(N)=O)C(C)C (HELM PEPTIDE1{[C[C@H](NC(=O)/C=C/C(=O)[*:2])C(=O)NCC(=O)N[C@@H](Cc1ccccc1)C(=O)O].Q.[Phg].L.V.[am]}$$$$V2.0)	30%	68%
CC(C)[C@H](NC(=O)[C@@H](NC(=O)[C@@H](NC(=O)[C@H](CCC(N)=O)NC(=O)/C=C/C(=O)N[C@@H](C)C(=O)NCC(=O)N[C@@H](Cc1ccccc1)C(=O)O)c1ccccc1)C(C)C)C(N)=O (HELM PEPTIDE1{[C[C@H](NC(=O)/C=C/C(=O)[*:2])C(=O)NCC(=O)N[C@@H](Cc1ccccc1)C(=O)O].Q.[Phg].V.V.[am]}$$$$V2.0)	46%	34%
CC(=O)NC[C@H](NC(=O)/C=C/C(=O)N[C@@H](C)C(=O)NCC(=O)N[C@@H](Cc1ccccc1)C(=O)O)C(=O)N[C@@H](Cc1ccccc1)C(=O)N[C@@H](C)C(=O)N[C@H](C(N)=O)C(C)C (HELM PEPTIDE1{[C[C@H](NC(=O)/C=C/C(=O)[*:2])C(=O)NCC(=O)N[C@@H](Cc1ccccc1)C(=O)O].[O=C([C@H](CN[*:3])N[*:1])[*:2]].F.A.V.[am]}|PEPTIDE2{[ac]}$PEPTIDE1,PEPTIDE2,2:R3-1:R2$$$V2.0)	13%	17%
CC(=O)NC[C@H](NC(=O)/C=C/C(=O)N[C@@H](C)C(=O)NCC(=O)N[C@@H](Cc1ccccc1)C(=O)O)C(=O)N[C@@H](Cc1ccccc1)C(=O)N[C@@H](CC(C)C)C(=O)N[C@H](C(N)=O)C(C)C (HELM PEPTIDE1{[C[C@H](NC(=O)/C=C/C(=O)[*:2])C(=O)NCC(=O)N[C@@H](Cc1ccccc1)C(=O)O].[O=C([C@H](CN[*:3])N[*:1])[*:2]].F.L.V.[am]}|PEPTIDE2{[ac]}$PEPTIDE1,PEPTIDE2,2:R3-1:R2$$$V2.0)	43%	52%
CC(=O)NC[C@H](NC(=O)/C=C/C(=O)N[C@@H](C)C(=O)NCC(=O)N[C@@H](Cc1ccccc1)C(=O)O)C(=O)N[C@@H](Cc1ccccc1)C(=O)N[C@H](C(=O)N[C@H](C(N)=O)C(C)C)C(C)C (HELM PEPTIDE1{[C[C@H](NC(=O)/C=C/C(=O)[*:2])C(=O)NCC(=O)N[C@@H](Cc1ccccc1)C(=O)O].[O=C([C@H](CN[*:3])N[*:1])[*:2]].F.V.V.[am]}|PEPTIDE2{[ac]}$PEPTIDE1,PEPTIDE2,2:R3-1:R2$$$V2.0)	32%	44%
CC[C@H](C)[C@H](NC(=O)[C@H](CNC(C)=O)NC(=O)/C=C/C(=O)N[C@@H](C)C(=O)NCC(=O)N[C@@H](Cc1ccccc1)C(=O)O)C(=O)N[C@@H](C)C(=O)N[C@H](C(N)=O)C(C)C (HELM PEPTIDE1{[C[C@H](NC(=O)/C=C/C(=O)[*:2])C(=O)NCC(=O)N[C@@H](Cc1ccccc1)C(=O)O].[O=C([C@H](CN[*:3])N[*:1])[*:2]].I.A.V.[am]}|PEPTIDE2{[ac]}$PEPTIDE1,PEPTIDE2,2:R3-1:R2$$$V2.0)	28%	26%
CC[C@H](C)[C@H](NC(=O)[C@H](CNC(C)=O)NC(=O)/C=C/C(=O)N[C@@H](C)C(=O)NCC(=O)N[C@@H](Cc1ccccc1)C(=O)O)C(=O)N[C@@H](CC(C)C)C(=O)N[C@H](C(N)=O)C(C)C (HELM PEPTIDE1{[C[C@H](NC(=O)/C=C/C(=O)[*:2])C(=O)NCC(=O)N[C@@H](Cc1ccccc1)C(=O)O].[O=C([C@H](CN[*:3])N[*:1])[*:2]].I.L.V.[am]}|PEPTIDE2{[ac]}$PEPTIDE1,PEPTIDE2,2:R3-1:R2$$$V2.0)	32%	61%
CC[C@H](C)[C@H](NC(=O)[C@H](CNC(C)=O)NC(=O)/C=C/C(=O)N[C@@H](C)C(=O)NCC(=O)N[C@@H](Cc1ccccc1)C(=O)O)C(=O)N[C@H](C(=O)N[C@H](C(N)=O)C(C)C)C(C)C (HELM PEPTIDE1{[C[C@H](NC(=O)/C=C/C(=O)[*:2])C(=O)NCC(=O)N[C@@H](Cc1ccccc1)C(=O)O].[O=C([C@H](CN[*:3])N[*:1])[*:2]].I.V.V.[am]}|PEPTIDE2{[ac]}$PEPTIDE1,PEPTIDE2,2:R3-1:R2$$$V2.0)	52%	49%
CC(=O)NC[C@H](NC(=O)/C=C/C(=O)N[C@@H](C)C(=O)NCC(=O)N[C@@H](Cc1ccccc1)C(=O)O)C(=O)N[C@@H](CC(C)C)C(=O)N[C@@H](C)C(=O)N[C@H](C(N)=O)C(C)C (HELM PEPTIDE1{[C[C@H](NC(=O)/C=C/C(=O)[*:2])C(=O)NCC(=O)N[C@@H](Cc1ccccc1)C(=O)O].[O=C([C@H](CN[*:3])N[*:1])[*:2]].L.A.V.[am]}|PEPTIDE2{[ac]}$PEPTIDE1,PEPTIDE2,2:R3-1:R2$$$V2.0)	28%	19%
CC(=O)NC[C@H](NC(=O)/C=C/C(=O)N[C@@H](C)C(=O)NCC(=O)N[C@@H](Cc1ccccc1)C(=O)O)C(=O)N[C@@H](CC(C)C)C(=O)N[C@@H](CC(C)C)C(=O)N[C@H](C(N)=O)C(C)C (HELM PEPTIDE1{[C[C@H](NC(=O)/C=C/C(=O)[*:2])C(=O)NCC(=O)N[C@@H](Cc1ccccc1)C(=O)O].[O=C([C@H](CN[*:3])N[*:1])[*:2]].L.L.V.[am]}|PEPTIDE2{[ac]}$PEPTIDE1,PEPTIDE2,2:R3-1:R2$$$V2.0)	41%	63%
